Experimental data as given in ChEMBL document CHEMBL6078712, “Triterpenoid phthalimides as selective anti-cancer agents targeting mitochondrial apoptosis” (Eur J Med Chem, 2025).

Key:
U2OS = assay: Cytotoxicity against human U2OS cells assessed as inhibition of cell growth incubated for 72 hrs by MTS assay; type: functional, cell-based
Summary of the method: (§1)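 MTS assay on eight human cancer lines and two non-tumour fibroblast lines. IC50 is the concentration that inhibits cell growth by 50 %. SD typically up to 15 % of the mean.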

HCT-116 = assay: Cytotoxicity against human HCT-116 cells assessed as inhibition of cell growth incubated for 72 hrs by MTS assay; type: functional, cell-based; settings: HCT-116, 72 h; summary of the method: as §1
A549 = assay: Cytotoxicity against human A549 cells assessed as inhibition of cell growth incubated for 72 hrs by MTS assay; type: functional, cell-based; settings: A549, 72 h; summary of the method: as §1
[1] = Cytotoxicity against human MRC5 cells assessed as inhibition of cell growth incubated for 72 hrs by MTS assay; type: toxicity, cell-based; summary of the method: as §1
HCT 116 TP53(-/-) = assay: Cytotoxicity against human HCT116-p53-null cells assessed as inhibition of cell growth incubated for 72 hrs by MTS assay; type: functional, cell-based; summary of the method: as §1
[2] = Cytotoxicity against human K562-Tax cells assessed as inhibition of cell growth incubated for 72 hrs by MTS assay; type: functional, cell-based; summary of the method: as §1
CCRF-CEM = assay: Cytotoxicity against human CCRF-CEM cells assessed as inhibition of cell growth incubated for 72 hrs by MTS assay; type: functional, cell-based; summary of the method: as §1
CEM-DNR = assay: Cytotoxicity against human CEM-DNR cells assessed as inhibition of cell growth incubated for 72 hrs by MTS assay; type: functional, cell-based; summary of the method: as §1
[3] = Cytotoxicity against human BJ cells assessed as inhibition of cell growth incubated for 72 hrs by MTS assay; type: toxicity, cell-based; summary of the method: as §1
K562 = assay: Cytotoxicity against human K562 cells assessed as inhibition of cell growth incubated for 72 hrs by MTS assay; type: functional, cell-based; settings: K562, 72 h; summary of the method: as §1

Structure (SMILES) | IC50 (U2OS) [µM] | IC50 (HCT-116) [µM] | IC50 (A549) [µM] | IC50 at 72 h [1] [µM] | IC50 (HCT 116 TP53(-/-)) [µM] | IC50 [2] [µM] | IC50 (CCRF-CEM) [µM] | IC50 (CEM-DNR) [µM] | IC50 at 72 h [3] [µM] | IC50 (K562) [µM]
COc1ccc(N2C(=O)c3ccc([C@@H]4CC[C@]5(CO)CC[C@]6(C)[C@H](CC[C@@H]7[C@@]8(C)CC[C@H](OC(C)=O)C(C)(C)[C@@H]8CC[C@]76C)[C@@H]45)cc3C2=O)cc1 | > 50 | > 50 | > 50 | > 50 | > 50 | > 50 | > 50 | > 50 | > 50 | > 50
COC(=O)c1ccc([C@@H]2CC[C@]3(CO)CC[C@]4(C)[C@H](CC[C@@H]5[C@@]6(C)CC[C@H](O)C(C)(C)[C@@H]6CC[C@]54C)[C@@H]23)cc1C(=O)OC | > 50 | > 50 | > 50 | > 50 | > 50 | 10.3 | > 50 | 19.7 | > 50 | > 50
CC(=O)OC[C@]12CC[C@@H](c3ccc4c(c3)C(=O)NC4=O)[C@@H]1[C@H]1CC[C@@H]3[C@@]4(C)CC[C@H](OC(C)=O)C(C)(C)[C@@H]4CC[C@@]3(C)[C@]1(C)CC2 | > 50 | > 50 | > 50 | > 50 | > 50 | > 50 | > 50 | > 50 | > 50 | > 50
CC(=O)OC[C@]12CC[C@@H](c3cc4c(c(-c5ccccc5)c3)C(=O)NC4=O)[C@@H]1[C@H]1CC[C@@H]3[C@@]4(C)CC[C@H](OC(C)=O)C(C)(C)[C@@H]4CC[C@@]3(C)[C@]1(C)CC2 | > 50 | > 50 | > 50 | > 50 | > 50 | > 50 | > 50 | > 50 | > 50 | > 50
CC1(C)[C@@H](O)CC[C@]2(C)[C@H]3CC[C@@H]4[C@H]5[C@H](c6ccc(C#N)c(C#N)c6)CC[C@]5(C(=O)O)CC[C@@]4(C)[C@]3(C)CC[C@@H]12 | 20 | 23.7 | 19.9 | 25.3 | 31.8 | 5.08 | 5.9 | 5.23 | 35.5 | 30
COc1ccc(N2C(=O)c3ccc([C@@H]4CC[C@]5(COC(C)=O)CC[C@]6(C)[C@H](CC[C@@H]7[C@@]8(C)CC[C@H](OC(C)=O)C(C)(C)[C@@H]8CC[C@]76C)[C@@H]45)cc3C2=O)cc1 | > 50 | > 50 | > 50 | > 50 | > 50 | > 50 | > 50 | > 50 | > 50 | > 50
COC(=O)c1cc([C@@H]2CC[C@]3(CO)CC[C@]4(C)[C@H](CC[C@@H]5[C@@]6(C)CC[C@H](O)C(C)(C)[C@@H]6CC[C@]54C)[C@@H]23)cc(-c2ccccc2)c1C(=O)OC | > 50 | > 50 | > 50 | > 50 | > 50 | > 50 | > 50 | > 50 | > 50 | > 50
CC(=O)Nc1ccc(N2C(=O)c3cc([C@@H]4CC[C@]5(C(=O)O)CC[C@]6(C)[C@H](CC[C@@H]7[C@@]8(C)CC[C@H](OC(C)=O)C(C)(C)[C@@H]8CC[C@]76C)[C@@H]45)cc(-c4ccccc4)c3C2=O)cc1 | 18.8 | 16.8 | 34.6 | 33.7 | 28.4 | > 50 | 8.08 | > 50 | > 50 | 27.9
Cc1cc([C@@H]2CC[C@]3(C(=O)O)CC[C@]4(C)[C@H](CC[C@@H]5[C@@]6(C)CC[C@H](O)C(C)(C)[C@@H]6CC[C@]54C)[C@@H]23)cc2c1C(=O)NC2=O | 24.8 | 25.9 | > 50 | 34.3 | 27.2 | 7.2 | 7.97 | 8.76 | > 50 | > 50
CC1(C)[C@@H](O)CC[C@]2(C)[C@H]3CC[C@@H]4[C@H]5[C@H](c6ccc(C(=O)O)c(C(=O)O)c6)CC[C@]5(C(=O)O)CC[C@@]4(C)[C@]3(C)CC[C@@H]12 | > 50 | > 50 | > 50 | > 50 | > 50 | > 50 | > 50 | > 50 | > 50 | > 50
COC(=O)c1cc([C@@H]2CC[C@]3(C(=O)O)CC[C@]4(C)[C@H](CC[C@@H]5[C@@]6(C)CC[C@H](O)C(C)(C)[C@@H]6CC[C@]54C)[C@@H]23)cc(-c2ccccc2)c1C(=O)OC | 9.94 | 5.46 | 4.44 | 30.2 | 6.17 | 4.36 | 6.3 | 4.85 | 36.3 | 6.12
COc1ccc(N2C(=O)c3ccc([C@@H]4CC[C@]5(C(=O)O)CC[C@]6(C)[C@H](CC[C@@H]7[C@@]8(C)CC[C@H](O)C(C)(C)[C@@H]8CC[C@]76C)[C@@H]45)cc3C2=O)cc1 | 27.5 | > 50 | 28.1 | > 50 | > 50 | 5.35 | 11.1 | 9.85 | > 50 | > 50
CC(=O)O[C@H]1CC[C@]2(C)[C@H]3CC[C@@H]4[C@H]5[C@H](c6ccc7c(c6)C(=O)NC7=O)CC[C@]5(CO)CC[C@@]4(C)[C@]3(C)CC[C@H]2C1(C)C | 34.5 | 19.7 | > 50 | 28.5 | 21.8 | 7.43 | 14 | 9.21 | > 50 | 36
CC(=O)O[C@H]1CC[C@]2(C)[C@H]3CC[C@@H]4[C@H]5[C@H](c6cc7c(c(-c8ccccc8)c6)C(=O)NC7=O)CC[C@]5(CO)CC[C@@]4(C)[C@]3(C)CC[C@H]2C1(C)C | > 50 | > 50 | > 50 | > 50 | > 50 | > 50 | > 50 | > 50 | > 50 | > 50
COC(=O)c1ccc([C@@H]2CC[C@]3(C(=O)O)CC[C@]4(C)[C@H](CC[C@@H]5[C@@]6(C)CC[C@H](O)C(C)(C)[C@@H]6CC[C@]54C)[C@@H]23)cc1C(=O)OC | 19.6 | 16.6 | 11.1 | 25.3 | 16.2 | 11.5 | 14.1 | 11.5 | 31.1 | 13.8
COc1ccc(N2C(=O)c3cc([C@@H]4CC[C@]5(C(=O)O)CC[C@]6(C)[C@H](CC[C@@H]7[C@@]8(C)CC[C@H](O)C(C)(C)[C@@H]8CC[C@]76C)[C@@H]45)cc(-c4ccccc4)c3C2=O)cc1 | > 50 | > 50 | > 50 | > 50 | > 50 | 27.9 | 13.6 | > 50 | > 50 | > 50
CC1(C)[C@@H](O)CC[C@]2(C)[C@H]3CC[C@@H]4[C@H]5[C@H](c6ccc7c(c6)C(=O)N(c6ccccc6)C7=O)CC[C@]5(C(=O)O)CC[C@@]4(C)[C@]3(C)CC[C@@H]12 | 24.9 | 31.1 | 34.2 | 31 | 37.8 | 14.3 | 7.93 | 19.9 | > 50 | > 50
CC1(C)[C@@H](O)CC[C@]2(C)[C@H]3CC[C@@H]4[C@H]5[C@H](c6ccc7c(c6)C(=O)NC7=O)CC[C@]5(C(=O)O)CC[C@@]4(C)[C@]3(C)CC[C@@H]12 | 38.5 | 31.1 | 26.6 | > 50 | 34.9 | 17.3 | 26.3 | 20.7 | > 50 | 35.3
COC(=O)c1cc([C@@H]2CC[C@]3(C(=O)O)CC[C@]4(C)[C@H](CC[C@@H]5[C@@]6(C)CC[C@H](O)C(C)(C)[C@@H]6CC[C@]54C)[C@@H]23)cc(C)c1C(=O)OC | 19 | 16.3 | 10.4 | 32.4 | 16.1 | 7.21 | 14 | 6.78 | 33 | 12.1
CC1(C)[C@@H](O)CC[C@]2(C)[C@H]3CC[C@@H]4[C@H]5[C@H](c6cc(C#N)c(C#N)c(-c7ccccc7)c6)CC[C@]5(C(=O)O)CC[C@@]4(C)[C@]3(C)CC[C@@H]12 | 19.2 | 26 | 20.7 | 25.7 | 31.6 | 7 | 5.99 | 13.7 | 36.2 | 27.8
